Experimental data: ChEMBL document CHEMBL2321763, “The role of the acidity of N-heteroaryl sulfonamides as inhibitors of bcl-2 family protein-protein interactions” (ACS Med Chem Lett, 2013)
pIC50, pKd: −log10 of the molar value. Converted amounts (≈) assume the structure as drawn.

Legend:
[1] = test system: Toledo; assay: Induction of apoptosis in human Toledo cells; format: functional; details: read-out: LD50 (the source's name)
[2] = test system: Rattus norvegicus; assay: AUC in Sprague-Dawley rat at 1 mg/kg, iv; format: ADME, organism-based, Plasma; set-up: dose 1 mg/kg, route intravenous; details: in vivo
Summary of the method: (§1)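 Rats got a single 1 mg/kg iv dose for plasma clearance, AUC and Vdss, and a 10 mg/kg po dose for oral bioavailability (%F). The vehicle was a solution of either 10% PG, 5% cremophor EL and 85% citrate buffer, or 10% PG, Solutol and 40% water for injection.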

[3] = Solubility of compound in fasted state simulated intestinal fluid
[4] = Volume of distribution at steady state in Sprague-Dawley rat at 1 mg/kg, iv and 10 mg/kg, po; format: ADME, organism-based; details: in vivo, read-out: Vdss; summary of the method: as §1
[5] = target: T1, Apoptosis regulator Bcl-2 (Homo sapiens, UniProt P10415); assay: Binding affinity to Bcl-2 (unknown origin) by surface plasmon resonance analysis
[6] = Clearance in Sprague-Dawley rat plasma at 1 mg/kg, iv; format: ADME, organism-based; set-up: dose 1 mg/kg, route intravenous; summary of the method: as §1
[7] = target: T1, Apoptosis regulator Bcl-2; assay: Inhibition of Bcl-2/biotinylated BAK (unknown origin) interaction incubated for 1 hr by surface plasmon resonance analysis
[8] = target: Bcl-2-like protein 1 (Homo sapiens, UniProt Q07817); assay: Inhibition of Bcl-xL/BAK (unknown origin) interaction
[9] = Oral bioavailability in Sprague-Dawley rat at 10 mg/kg; format: ADME, organism-based; details: in vivo; summary of the method: as §1
[10] = Ratio of compound solubility to ABT-737 solubility in fasted state simulated intestinal fluid; format: physicochemical; details: simulated gi fluid

T1 sequence (P10415 whole entry): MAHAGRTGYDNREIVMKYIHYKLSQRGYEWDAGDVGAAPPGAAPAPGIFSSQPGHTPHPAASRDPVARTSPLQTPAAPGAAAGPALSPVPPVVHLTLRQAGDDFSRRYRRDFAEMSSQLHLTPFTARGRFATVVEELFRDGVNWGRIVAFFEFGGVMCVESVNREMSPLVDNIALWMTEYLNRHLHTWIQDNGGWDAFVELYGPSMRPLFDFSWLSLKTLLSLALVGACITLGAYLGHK
Bcl-2-like protein 1, sequence (Q07817 whole entry): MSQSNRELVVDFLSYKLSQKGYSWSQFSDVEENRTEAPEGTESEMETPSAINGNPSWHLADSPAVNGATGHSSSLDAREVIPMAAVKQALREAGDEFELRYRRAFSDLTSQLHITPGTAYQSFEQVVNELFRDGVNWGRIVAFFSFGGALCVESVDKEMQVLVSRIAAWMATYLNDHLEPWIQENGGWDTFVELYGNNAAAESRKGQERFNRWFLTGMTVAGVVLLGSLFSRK

SMILES	CC50 [1] [nM]	AUC [2]	solubility [3] [µM]	Vd [4] [L/kg]	pKd [5]	clearance [6] [mL/min/kg]	pIC50 [7]	pIC50 [8]	bioavailability [9] [%]	Ratio [10]
CN(C)CC[C@H](CSc1ccccc1)Nc1ccc(S(=O)(=O)NC2=NS(=O)(=O)c3cc(N4CCN(Cc5ccccc5-c5ccc(Cl)cc5)CC4)ccc32)cc1[N+](=O)[O-]	> 30000	761 nmol/h	< 5	0.09	7.85	25	7.77			
CN(C)CC[C@H](CSc1ccccc1)Nc1ccc(S(=O)(=O)Nc2nc(Cl)nc3c2CCN(C2CCN(Cc4ccccc4-c4ccc(Cl)cc4)CC2)C3)cc1S(=O)(=O)C(F)(F)F	5370		22 (≈ 21.2 µg/mL)		7.77		7.49	7.70		
CN(C)CC[C@H](CSc1ccccc1)Nc1ccc(S(=O)(=O)Nc2nnc3n2CCN(C2CCN(Cc4ccccc4-c4ccc(Cl)cc4)CC2)CC3)cc1S(=O)(=O)C(F)(F)F	3470		87 (≈ 81 µg/mL)		8.30		7.60			
CN(C)CC[C@H](CSc1ccccc1)Nc1ccc(S(=O)(=O)NC(=O)c2ccc(N3CCN(Cc4ccccc4-c4ccc(Cl)cc4)CC3)cc2)cc1[N+](=O)[O-] [ABT 737]	60		7 (≈ 5.69 µg/mL)							
CN(C)CC[C@H](CSc1ccccc1)Nc1ccc(S(=O)(=O)Nc2cccc3cc(N4CCN(Cc5ccccc5-c5ccc(Cl)cc5)CC4)cnc23)cc1[N+](=O)[O-]	3950		44 (≈ 36.8 µg/mL)				7.17			
O=S(=O)(Nc1nnc2n1CCN(C1CCN(Cc3ccccc3-c3ccc(Cl)cc3)CC1)C2)c1ccc(N[C@H](CCN2CCOCC2)CSc2ccccc2)c(S(=O)(=O)C(F)(F)F)c1	15900		9 (≈ 8.64 µg/mL)				6.50			
O=S(=O)(Nc1ncnc2c1CN(C1CCN(Cc3ccccc3-c3ccc(Cl)cc3)CC1)C2)c1ccc(N[C@H](CCN2CCOCC2)CSc2ccccc2)c(S(=O)(=O)C(F)(F)F)c1	107000		70 (≈ 67 µg/mL)				6.13			
CN(C)CC[C@H](CSc1ccccc1)Nc1ccc(S(=O)(=O)Nc2ncnc3c2CCN(C2CCN(Cc4cc(F)ccc4-c4ccc(Cl)cc4)CC2)C3=O)cc1S(=O)(=O)C(F)(F)F	> 30000		63 (≈ 60.5 µg/mL)		6.98		6.85	7.66		
CN(C)CC[C@H](CSc1ccccc1)Nc1ccc(S(=O)(=O)Nc2ncnc3c2CCN(C2CCN(Cc4ccccc4-c4ccc(Cl)cc4)CC2)C3)cc1S(=O)(=O)C(F)(F)F	298	0.232 µM·h	64 (≈ 59.4 µg/mL)	8.6	8.15	68	7.72	7.62	< 5	
CN(C)CC[C@H](CSc1ccccc1)Nc1ccc(S(=O)(=O)Nc2ncnc3c2CCN(C2CCN(Cc4cc(F)ccc4-c4ccc(Cl)cc4)CC2)C3)cc1S(=O)(=O)C(F)(F)F	197		25 (≈ 23.7 µg/mL)		8.52		7.48	7.13		
CN(C)CC[C@H](CSc1ccccc1)Nc1ccc(S(=O)(=O)Nc2nc(C(F)(F)F)nc3c2CCN(C2CCN(Cc4ccccc4-c4ccc(Cl)cc4)CC2)C3)cc1S(=O)(=O)C(F)(F)F	3900		36 (≈ 35.9 µg/mL)		8.00		7.34	7.21		
CC(c1ccccc1-c1ccc(Cl)cc1)N1CCC(N2CCc3c(ncnc3NS(=O)(=O)c3ccc(N[C@H](CCN(C)C)CSc4ccccc4)c(S(=O)(=O)C(F)(F)F)c3)C2)CC1 (some centres not stated)	113	0.19 µM·h	31 (≈ 29.2 µg/mL)	5.28	8.70	89		6.94		
O=[N+]([O-])c1cc(S(=O)(=O)Nc2cccc3cc(N4CCN(Cc5ccccc5-c5ccc(Cl)cc5)CC4)ccc23)ccc1N[C@H](CCN1CCOCC1)CSc1ccccc1	> 30000						< 5.40			
CN(C)CC[C@H](CSc1ccccc1)Nc1ccc(S(=O)(=O)Nc2nn(C)c3nc(N4CCN(Cc5ccccc5-c5ccc(Cl)cc5)CC4)ncc23)cc1[N+](=O)[O-]	> 30000						5.07			
CN(C)CC[C@H](CSc1ccccc1)Nc1ccc(S(=O)(=O)Nc2nnc3cc(N4CCN(Cc5ccccc5-c5ccc(Cl)cc5)CC4)cnn23)cc1[N+](=O)[O-]	4800		31 (≈ 25.7 µg/mL)		8.10		7.60			4
